Source: ChEMBL document CHEMBL5108081, “Development of an N-Terminal BRD4 Bromodomain-Targeted Degrader” (ACS Med Chem Lett, 2022)
pIC50: −log10 of the molar value. Calls of active or inactive are those of the source. The rule behind the calls is not given here.

Assays:
[1] = target: T1, Protein cereblon/Bromodomain-containing protein 4 (Homo sapiens, UniProt O60885+Q96SW2); assay: Binding affinity to GST-tagged CRBN/6xHis-tagged BRD4-BD1 (unknown origin) assessed as ternary complex formation measured by TR-FRET assay; format: protein assay
T1 sequence (Q96SW2 whole entry, looked up, other chains not shown): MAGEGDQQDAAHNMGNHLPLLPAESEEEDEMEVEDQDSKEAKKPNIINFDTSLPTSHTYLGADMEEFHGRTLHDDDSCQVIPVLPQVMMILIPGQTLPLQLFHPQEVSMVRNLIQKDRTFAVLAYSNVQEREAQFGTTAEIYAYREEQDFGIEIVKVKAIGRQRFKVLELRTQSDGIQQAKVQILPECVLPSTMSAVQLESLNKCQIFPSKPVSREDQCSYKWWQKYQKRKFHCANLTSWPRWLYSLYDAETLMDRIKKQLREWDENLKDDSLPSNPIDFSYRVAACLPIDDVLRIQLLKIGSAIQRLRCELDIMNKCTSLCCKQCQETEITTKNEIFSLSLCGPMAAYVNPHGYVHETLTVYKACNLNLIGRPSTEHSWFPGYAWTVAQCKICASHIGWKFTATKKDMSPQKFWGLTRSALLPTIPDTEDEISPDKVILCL

[2] = target: T1, Protein cereblon/Bromodomain-containing protein 4; assay: Binding affinity to GST-tagged CRBN/6xHis-tagged BRD4-BD1 (unknown origin) assessed as induction of dimerization of CRBN/BRD4-BD1 at 4.6 nM measured by TR-FRET assay; format: protein assay
[3] = target: T1, Protein cereblon/Bromodomain-containing protein 4; assay: Protac activity at CRBN/BRD4-BD1 in human MM1.S cells assessed as induction of BRD4-BD1 degradation measured after 24 hrs by western blot analysis; format: cell-based
In short: (§1)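 MM.1S cells were treated for 24 h, and BRD4 was probed by western blot. Band densitometry was quantified from three biological replicate blots.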

[4] = target: T1, Protein cereblon/Bromodomain-containing protein 4; assay: Protac activity at CRBN/BRD4-BD1 in human MM1.S cells assessed as induction of BRD4-BD1 degradation measured after 24 hrs by western blot analysis relative to control; format: cell-based; in short: as §1
[5] = target: T1, Protein cereblon/Bromodomain-containing protein 4; assay: Protac activity at Halo-tagged CRBN/BRD4-BD1-NanoLuc fusion protein expressed in human HEK293T cells assessed as induction of BRD4-BD1 degradation at 0.2 uM measured by NanoBRET assay; format: cell-based
MM1.S = assay: Cytotoxicity against human MM1.S cells assessed as downregulation of cMyc expression; format: toxicity, cell-based
[6] = target: T1, Protein cereblon/Bromodomain-containing protein 4; assay: Protac activity at CRBN/BRD4-BD1 in human MM1.S cells assessed as induction of BRD4-BD1 degradation measured at 5 uM after 8 hrs by western blot analysis; format: cell-based
In short: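 Time-course study in MM.1S cells with BRD4 levels followed by western blot at successive time points. BRD2, BRD3 and cMyc were also probed.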

[7] = target: T1, Protein cereblon/Bromodomain-containing protein 4; assay: Protac activity at CRBN/BRD4-BD1 in human MM1.S cells assessed as induction of BRD4-BD1 degradation measured at 1 uM in presence of 0.01 to 1 uM iBET-BD2 measured by Western blot analysis; format: cell-based
In short: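 Rescue experiment in MM.1S cells: the degrader was co-treated with a pan-BD1 inhibitor, the proteasome inhibitor MG132, the neddylation inhibitor MLN4924 or the pan-BD2 inhibitor iBET-BD2. BRD4 was then read by western blot against an untreated control on the same gel.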

Homo sapiens [8] = species on record: Homo sapiens; assay: Ratio IC50 for inhibition of BRD3-BD1 (unknown origin) over inhibition of His9-tagged BRD4-BD1 (unknown origin)
Homo sapiens [9] = species on record: Homo sapiens; assay: Ratio IC50 for inhibition of BRD3-BD2 (unknown origin) over inhibition of His9-tagged BRD4-BD1 (unknown origin)
Homo sapiens [10] = species on record: Homo sapiens; assay: Ratio IC50 for inhibition of BRD2-BD2 (unknown origin) over inhibition of His9-tagged BRD4-BD1 (unknown origin)
[11] = target: T1, Protein cereblon/Bromodomain-containing protein 4; assay: Binding affinity to GST-tagged CRBN/6xHis-tagged BRD4-BD1 (unknown origin) assessed as induction of dimerization of CRBN/BRD4-BD1 measured by TR-FRET assay; format: protein assay
[12] = target: T1, Protein cereblon/Bromodomain-containing protein 4; assay: Binding affinity to GST-tagged CRBN/6xHis-tagged BRD4-BD2 (unknown origin) assessed as induction of dimerization of CRBN/BRD4-BD2 measured by TR-FRET assay; format: protein assay
[13] = target: T2, Bromodomain-containing protein 3 (Homo sapiens, UniProt Q15059); assay: Inhibition of BRD3-BD1 (unknown origin) measured by AlphaScreen assay
T2 sequence (Q15059 whole entry): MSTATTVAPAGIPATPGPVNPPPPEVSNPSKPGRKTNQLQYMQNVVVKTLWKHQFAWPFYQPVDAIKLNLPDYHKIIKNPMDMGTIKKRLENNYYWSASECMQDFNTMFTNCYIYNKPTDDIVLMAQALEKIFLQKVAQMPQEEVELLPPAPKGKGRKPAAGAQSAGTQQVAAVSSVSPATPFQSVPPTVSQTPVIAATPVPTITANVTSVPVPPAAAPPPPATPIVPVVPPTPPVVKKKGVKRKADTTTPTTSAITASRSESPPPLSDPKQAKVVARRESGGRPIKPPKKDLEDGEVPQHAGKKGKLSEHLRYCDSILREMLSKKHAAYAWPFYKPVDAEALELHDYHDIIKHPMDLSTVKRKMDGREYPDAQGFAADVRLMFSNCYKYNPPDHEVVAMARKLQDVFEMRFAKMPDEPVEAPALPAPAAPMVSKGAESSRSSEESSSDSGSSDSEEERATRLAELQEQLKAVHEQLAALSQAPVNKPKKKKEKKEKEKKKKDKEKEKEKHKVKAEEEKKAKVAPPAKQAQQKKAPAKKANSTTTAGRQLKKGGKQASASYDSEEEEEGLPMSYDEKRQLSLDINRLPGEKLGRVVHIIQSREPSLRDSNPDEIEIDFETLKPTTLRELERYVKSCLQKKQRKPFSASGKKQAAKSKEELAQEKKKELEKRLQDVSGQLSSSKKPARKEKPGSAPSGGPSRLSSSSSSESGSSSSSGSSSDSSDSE
In short: (§2)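 Commercial AlphaScreen displacement assay run by an outside service on a panel of BET bromodomains. Values are the means of duplicate experiments.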

[14] = target: T2, Bromodomain-containing protein 3; assay: Inhibition of BRD3-BD2 (unknown origin) measured by AlphaScreen assay; in short: as §2
[15] = target: T3, Bromodomain-containing protein 2 (Homo sapiens, UniProt P25440); assay: Inhibition of BRD2-BD1 (unknown origin) measured by AlphaScreen assay; in short: as §2
T3 sequence (P25440 whole entry): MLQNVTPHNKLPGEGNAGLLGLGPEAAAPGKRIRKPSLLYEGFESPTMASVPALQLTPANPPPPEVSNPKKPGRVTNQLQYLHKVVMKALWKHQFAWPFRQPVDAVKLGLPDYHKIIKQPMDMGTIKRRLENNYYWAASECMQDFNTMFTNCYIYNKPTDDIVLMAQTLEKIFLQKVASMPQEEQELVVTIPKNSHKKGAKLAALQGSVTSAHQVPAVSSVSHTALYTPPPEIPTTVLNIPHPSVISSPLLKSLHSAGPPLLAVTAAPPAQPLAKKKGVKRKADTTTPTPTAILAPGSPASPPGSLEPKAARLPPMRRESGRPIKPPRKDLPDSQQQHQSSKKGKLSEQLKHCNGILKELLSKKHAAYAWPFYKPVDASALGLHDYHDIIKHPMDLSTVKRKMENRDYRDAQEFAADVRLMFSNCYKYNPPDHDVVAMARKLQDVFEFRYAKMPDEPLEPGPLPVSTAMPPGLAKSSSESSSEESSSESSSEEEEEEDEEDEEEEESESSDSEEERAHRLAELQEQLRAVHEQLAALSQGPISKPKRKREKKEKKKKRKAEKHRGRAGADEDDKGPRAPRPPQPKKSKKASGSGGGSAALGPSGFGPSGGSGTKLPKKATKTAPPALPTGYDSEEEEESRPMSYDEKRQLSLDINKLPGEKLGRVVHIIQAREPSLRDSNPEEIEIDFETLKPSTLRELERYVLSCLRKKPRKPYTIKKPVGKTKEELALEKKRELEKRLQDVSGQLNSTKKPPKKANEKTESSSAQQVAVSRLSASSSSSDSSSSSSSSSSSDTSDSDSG

[16] = target: T3, Bromodomain-containing protein 2; assay: Inhibition of BRD2-BD2 (unknown origin) measured by AlphaScreen assay; in short: as §2
Homo sapiens [17] = species on record: Homo sapiens; assay: Ratio IC50 for inhibition of BRD4-BD2 (unknown origin) over inhibition of His9-tagged BRD4-BD1 (unknown origin)
Homo sapiens [18] = species on record: Homo sapiens; assay: Ratio IC50 for inhibition of BRD2-BD1 (unknown origin) over inhibition of His9-tagged BRD4-BD1 (unknown origin)

## Cc1ccc(C(C)C)cc1Oc1nccc(-c2c(-c3ccc(C(F)(F)F)cc3)ncn2C2CCN(CCOCCOCCNC(=O)COc3cccc4c3C(=O)N(C3CCC(=O)NC3=O)C4=O)CC2)n1 (configuration not stated)
[1]
  Activity: Active
[2]
  Activity: Active
[3]
  DC50: 0.28 µM
[4]
  Activity: 77%
[5]
  Activity: Active
MM1.S
  Activity: Non-Toxic
[6]
  Activity: Active
[7]
  Activity: Active

## Cc1cc(C)cc(Nc2nccc(-c3c(-c4ccc(F)cc4)ncn3C3CCNCC3)n2)c1
Homo sapiens [8]
  Ratio IC50: 6
Homo sapiens [9]
  Ratio IC50: 6
Homo sapiens [10]
  Ratio IC50: 6

## Cc1sc2c(c1C)C(c1ccc(Cl)cc1)=N[C@@H](CC(=O)NCCCCNC(=O)COc1cccc3c1C(=O)N(C1CCC(=O)NC1=O)C3=O)c1nnc(C)n1-2 (some centres not stated)
[11]
  Activity: Active
[12]
  Activity: Active

## Cc1ccc(C(C)C)cc1Oc1nccc(-c2c(-c3ccc(C(F)(F)F)cc3)ncn2C2CCNCC2)n1
[13]
  pIC50: 6.00
[14]
  pIC50: 4.12
[15]
  pIC50: 6.55
[16]
  pIC50: 5.15

## Cc1cc(C)cc(Nc2nccc(-c3c(-c4ccc(C(F)(F)F)cc4)ncn3C3CCN(CCN)CC3)n2)c1
Homo sapiens [17]
  Ratio IC50: 9
Homo sapiens [8]
  Ratio IC50: 9
Homo sapiens [9]
  Ratio IC50: 9
Homo sapiens [18]
  Ratio IC50: 9
Homo sapiens [10]
  Ratio IC50: 9
